Measured values from ChEMBL document CHEMBL4825662 (J Med Chem, 2021).

Legend:
[1] = Apparent permeability across apical to basolateral side in MDCK-MDR1 cells at 10 uM measured at 60 mins by LC-MS/MS analysis; assay type: ADME, cell-based, Canis lupus familiaris; details: dog, MDCK-MDR1
[2] = Half life in human hepatocytes at 3 uM measured up to 60 mins by LC-MS/MS analysis; assay type: ADME, cell-based, Hepatocyte
[3] = Induction of adverse effect in human infected with Respiratory syncytial virus A Memphis 37b assessed as nausea at 200 to 350 mg administered twice daily administered for 5 days; details: in vivo, 120 h, dose 200-350 mg, time 5 day
Procedure, shortened: (§1)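 Challenge study in healthy adults aged 18–45 inoculated with about 4 log10 PFU of RSV-A Memphis 37b. Dosing was 200 or 350 mg twice daily for 5 days after infection was confirmed. Adverse events were monitored daily. ECG, physical examination and urinalysis were done at prespecified time points.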

[4] = Clearance in CD1 mouse at 1 mg/kg, iv measured after 0.083 to 24 hrs by UHPLC-TOF method; assay type: ADME, organism-based; details: in vivo, time 0.083-24 hrs
Human orthopneumovirus [5] = assay: Antiviral activity against Respiratory syncytial virus A2 infected in Balb/C mouse assessed as reduction in viral titers in lung homogenates at 10 mg/kg, po treated 2 hrs prior to viral infection followed by compound redosing at 24 hrs and measured after 5 days post infection by plaque assay relative to control; assay type: functional, human respiratory syncytial virus; design: scale not given: the % may be the effect or the level left
Procedure, shortened: (§2)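 Female Balb/C mice aged 7–8 weeks, 6 per group, received two oral doses 2 h before and 24 h after intranasal inoculation with 5 × 10⁶ pfu of RSV A2. Mice were euthanized on day 5. Lung homogenate titers were determined by plaque assay on Vero cells and expressed as a percentage of the control group.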

[6] = Cmax in Sprague-Dawley rat at 10 mg/kg, po measured after 0.02 to 24 hrs by UHPLC-TOF method; assay type: ADME, organism-based; design: route oral, dose 10 mg/kg, time 0.02-24 hrs; details: in vivo
[7] = Half life in CD1 mouse at 10 mg/kg, po measured after 0.083 to 24 hrs by UHPLC-TOF method; assay type: ADME, organism-based; details: in vivo, time 0.083-24 hrs
[8] = Intrinsic clearance in Sprague-Dawley rat liver microsomes preincubated followed by NADPH addition and measured up to 45 mins by LC-MS/MS analysis; assay type: ADME, Microsome
[9] = Intrinsic clearance in Beagle dog hepatocytes at 3 uM assessed per million cells measured up to 60 mins by LC-MS/MS analysis; assay type: ADME, cell-based, Canis lupus familiaris, Hepatocyte; details: read-out: CLH
[10] = Protein binding in human plasma assessed as unbound fraction at 5 uM by LC-MS/MS analysis based equilibrium dialysis method; assay type: ADME, cell-free
[11] = test system: Respiratory syncytial virus; assay: Antiviral activity against Respiratory syncytial virus infected in human airway epithelial cells assessed as reduction in RSV titer at 10 nM preincubated for 2 hrs followed by viral infection and measured after 7 day post infection by luminescence assay relative to control; assay type: functional, HAE
Procedure, shortened: (§3)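 Primary HAE cells were differentiated for 61 days on type IV collagen-coated trans-well inserts (n = 3 cultures). Compound at 10 nM was given basolaterally for 2 h before apical inoculation with 4 × 10⁵ pfu of luciferase-expressing recombinant RSV. Apical virus titer was read by luminescence on days 7 and 8 post-infection and compared with untreated controls. Data are mean SD.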

[12] = Half life in Sprague-Dawley rat liver microsomes preincubated followed by NADPH addition and measured up to 45 mins by LC-MS/MS analysis; assay type: ADME, Microsome
[13] = Cmax in Sprague-Dawley rat at 50 mg/kg, po measured after 0.02 to 24 hrs by UHPLC-TOF method; assay type: ADME, organism-based; design: route oral, dose 50 mg/kg, time 0.02-24 hrs; details: in vivo
[14] = Cytotoxicity against African green monkey Vero cells by MTT assay; assay type: cell-based; details: chlorocebus sabaeus
Procedure, shortened: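 Viability was assessed by MTT after culture with compound at 0.01 nM to 100 μM, run in parallel with plaque reduction assays. Values are the average of at least two testing occasions.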

[15] = Protein binding in rat plasma assessed as unbound fraction at 5 uM by LC-MS/MS analysis based equilibrium dialysis method; assay type: ADME, cell-free
[16] = Apparent permeability across basolateral side to apical side in MDCK-MDR1 cells at 10 uM measured at 60 mins by LC-MS/MS analysis; assay type: ADME, cell-based, Canis lupus familiaris; details: dog
[17] = Clearance in Beagle dog at 0.3 mg/kg, iv measured after 0.03 to 24 hrs by UHPLC-TOF method; assay type: ADME, organism-based, Canis lupus familiaris; details: in vivo, time 0.03-24 hrs
[18] = Cardiotoxicity in guinea pig assessed as effect on QT interval; assay type: toxicity, Cavia porcellus
[19] = Clearance in Sprague-Dawley rat at 1 mg/kg, iv administered […] measured after 0.02 to 24 hrs by tandem liquid chromatography/mass spectrometry; assay type: ADME, organism-based; details: in vivo, time 0.02-24 hrs
[20] = Half life in Sprague-Dawley rat at 10 mg/kg, po measured after 0.25 to 24 hrs by UHPLC-TOF method; assay type: ADME, organism-based; details: in vivo, time 0.25-24 hrs
Human orthopneumovirus [21] = assay: Antiviral activity against Respiratory syncytial virus A Memphis 37b infected in human assessed as reduction in mean AUC of viral load at 350 mg administered twice daily administered for 5 days by RT-qPCR analysis; assay type: functional; design: scale not given: the % may be the effect or the level left; details: time 5 day
Procedure, shortened: (§4)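 Healthy adult volunteers aged 18–45 with low serum pre-existing RSV-specific antibodies were challenged on day zero with about 4 log10 PFU of RSV-A Memphis 37b. Subjects were randomized into 3 equal groups: 200 mg, 350 mg or placebo twice daily for 5 days, begun after infection was confirmed. Viral load in nasal wash was measured by RT-qPCR or by cell-based infectivity assay, and AUC was compared with placebo.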

Human orthopneumovirus [22] = assay: Antiviral activity against Respiratory syncytial virus A Memphis 37b infected in human assessed as reduction in mean AUC of viral load at 350 mg administered twice daily administered for 5 days by cell-based infectivity assay; assay type: functional; design: scale not given: the % may be the effect or the level left; details: time 5 day; procedure, shortened: as §4
[23] = test system: Respiratory syncytial virus; assay: Antiviral activity against Respiratory syncytial virus infected in human airway epithelial cells assessed as reduction in RSV titer at 10 nM preincubated for 2 hrs followed by viral infection and measured after 8 day post infection by luminescence assay relative to control; assay type: functional, HAE; procedure, shortened: as §3
[24] = Clearance in Sprague-Dawley rat at 50 mg/kg, po measured after 0.25 to 24 hrs by UHPLC-TOF method; assay type: ADME, organism-based; details: in vivo, time 0.25-24 hrs
[25] = Half life in CD1 mouse at 1 mg/kg, iv measured after 0.03 to 24 hrs by UHPLC-TOF method; assay type: ADME, organism-based; details: in vivo, time 0.03-24 hrs
[26] = Induction of adverse effect in human infected with Respiratory syncytial virus A Memphis 37b assessed as diarrhea at 200 to 350 mg administered twice daily administered for 5 days; details: in vivo, 120 h, dose 200-350 mg, time 5 day; procedure, shortened: as §1
[27] = Oral bioavailability in CD1 mouse at 10 mg/kg measured after 0.03 to 24 hrs by UHPLC-TOF method; assay type: ADME, organism-based; details: in vivo, time 0.03-24 hrs
Procedure, shortened: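 Male CD-1 mice, acclimatized and individually housed, dosed IV and PO as amorphous-solid suspension. Terminal cardiac-puncture blood into heparinized tubes on wet ice, centrifuged at 4 °C within 15 min; plasma snap-frozen at −20 °C. IV arm sampled 2 min–24 h, oral arm 5 min–24 h. Plasma analysed by UHPLC-quadrupole-TOF MS.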

Human orthopneumovirus [28] = assay: Antiviral activity against Respiratory syncytial virus A2 infected in Balb/C mouse assessed as reduction in viral titers in lung homogenates at 1 mg/kg, po treated 2 hrs prior to viral infection followed by compound redosing at 24 hrs and measured after 5 days post infection by plaque assay relative to control; assay type: functional, human respiratory syncytial virus; design: scale not given: the % may be the effect or the level left; procedure, shortened: as §2

With `NCc1ccc2c(c1)nc(CN1C(=O)C3(CC3)c3ccc(F)cc31)n2CCCC(F)(F)F` [SISUNATOVIR] the Papp A→B at 1 h, 10 µM [1] was 0.5 ×10⁻⁶ cm/s, the half-life at 3 µM [2] was 3.52 h and the Activity [3] was “Toxic”. The clearance [4] was 47.9 mL/min/kg, the Activity (Human orthopneumovirus [5]) was 92% and the Cmax [6] was 74.2 ng/mL. It also gave a half-life [7] of 3.1 h, a Microsomal intrinsic clearance [8] of 17 µL/min and a hepatocyte CLint at 3 µM [9] of 2.4 µL/min/1e6 cells. The fraction unbound at 5 µM [10] was 0.67, the “log(activity)” value [11] was 2.3 and the half-life [12] was 1.33 h. The Cmax [13] was 475 ng/mL, the CC50 [14] was over 4 µM and the fraction unbound at 5 µM [15] was 0.52. The Papp B→A at 1 h, 10 µM [16] was 73 ×10⁻⁶ cm/s, the clearance [17] was 17.8 mL/min/kg and the Activity [18] was “Toxic”. The clearance [19] was 164 mL/min/kg, the half-life [20] was 9.9 h and the Activity (Human orthopneumovirus [21]) was 63.05%. The Activity (Human orthopneumovirus [22]) was 68.6%, the “log(activity)” value [23] was 2.35 and the CL/F [24] was 164 mL/min/kg. For the same molecule, the half-life [25] was 4.2 h, the Activity [26] was “Toxic” and the bioavailability [27] was 46.4%. The Activity (Human orthopneumovirus [28]) was 79%.
